Scp-1 inhibitor = inhibitors of human Scp-1 phosphatase; Recombinant Scp1, phosphopeptide, malachite green phosphate absorbance; Q9GZU7; inhibition, % at 20 µM; 340,000 compounds, 0.88% hits; AID 493091;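 active = inhibition above about 50% at 20 µM, limit read from the data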;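 also: plate controls were DMSO wells with enzyme for no effect and wells lacking enzyme for full effect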
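Incubation: 45 min enzyme reaction at room temperature / System: truncated SCP-1 phosphatase (76-261aa) / Reagent: Phospho 17-mer peptide substrate / Buffer or medium: Acidic Tris acetate buffer with magnesium and detergent / Signal: absorbance at 630 nm / Doses: one concentration, 20 µM, with 1.0% DMSO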
SUMO1-SIM PPI = alters human SUMO1 binding to SIM partners; inhibition, % at 20 µM; 360,000 compounds, 0.33% hits; SUMO1 binding to a labelled peptide, TR-FRET, 1 h; in the data active = inhibition above about 37%
LMPTP block = blocks human LMPTP phosphatase; P24666; recombinant LMPTP-A, OMFP fluorogenic substrate, fluorescence intensity; inhibition, % at 20 µM; 360,000 compounds, 0.22% hits; AID 651560;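 active = compounds that cut the enzyme signal by at least half of the control window in the single-dose screen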;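 also: plate controls were DMSO wells with enzyme plus substrate for no effect and substrate without enzyme for full effect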
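material = LMPTP-A | quantity = 0.625 nM enzyme | reagent = OMFP substrate, 400 µM final | buffer or medium = Bis-Tris pH 6.0, DTT, detergent | detection = endpoint fluorescence intensity from OMFP dephosphorylation | dosing = single 20 µM dose | read-out basis = % inhibition relative to no-enzyme and uninhibited control wells | control set = no-enzyme and uninhibited controls | timing = 50 min at room temperature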
GRK2 inh = human GRK2 inhibition via aptamer displacement; 330,000 compounds, 0.59% hits; AID 488847; inhibition of aptamer binding, % at 10 µM; bead flow cytometry, FAM-aptamer displacement from GRK2; P25098;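 active = inhibition of aptamer binding above 40%, roughly 3 SD of noise, on plates passing a quality check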;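 also: median bead fluorescence of bound FAM aptamer so fluorescent compounds give negative values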
DNMT1 inh = DNMT1 (human) enzyme inhibition; P26358; DNMT1 molecular beacon, Hinp1I cleavage, fluorescence; inhibition (reported as % activation of signal), % at 10 µM; 360,000 compounds, 0.83% hits; in the data active = inhibition above about 50%
STEP inh = inhibitors of human striatal-enriched phosphatase STEP; inhibition, % at 20 µM; 360,000 compounds, 0.25% hits; P54829; recombinant STEP, OMFP fluorogenic substrate, fluorescence; AID 588621;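 active = inhibition at 20 µM, scaled per plate between control wells, above about 37%, limit read from the data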;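 also: 0% = DMSO with enzyme and substrate and 100% = substrate only without enzyme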
Target sequence (P54829 whole entry, looked up): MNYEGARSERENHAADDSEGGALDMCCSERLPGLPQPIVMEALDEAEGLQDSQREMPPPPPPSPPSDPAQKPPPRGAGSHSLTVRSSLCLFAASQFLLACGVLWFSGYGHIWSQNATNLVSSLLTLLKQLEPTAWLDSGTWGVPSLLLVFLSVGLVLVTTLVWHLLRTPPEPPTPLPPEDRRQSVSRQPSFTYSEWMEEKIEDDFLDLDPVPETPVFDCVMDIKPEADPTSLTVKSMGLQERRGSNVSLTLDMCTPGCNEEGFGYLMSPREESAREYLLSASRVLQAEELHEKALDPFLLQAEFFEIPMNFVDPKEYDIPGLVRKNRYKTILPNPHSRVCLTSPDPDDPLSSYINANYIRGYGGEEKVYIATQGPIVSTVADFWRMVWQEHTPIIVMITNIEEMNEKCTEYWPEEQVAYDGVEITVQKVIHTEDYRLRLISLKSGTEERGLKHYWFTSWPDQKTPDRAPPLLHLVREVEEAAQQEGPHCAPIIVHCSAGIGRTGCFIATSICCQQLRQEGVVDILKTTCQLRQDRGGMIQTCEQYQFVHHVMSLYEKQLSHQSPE
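Measure: Control-normalized % inhibition with plate pattern correction | Test system: STEP phosphatase, cell-free reaction | Medium: pH 6.0 Bis-Tris with DTT and Tween 20 | Technique: Fluorescence, 480/540 nm | Times: Reaction 20 min, ambient temperature | Doses: Single compound dose of 20 µM, 1% DMSO final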
Scp1 confirm = Scp-1 (human) inhibition, single-dose confirmed; shares compounds with Scp-1 inhibitor; recombinant SCP-1 catalytic domain, phosphate release, malachite green absorbance; inhibition, % at 20 µM; 2,500 compounds, 61% hits; AID 540281;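 also: plate controls were DMSO with enzyme for no effect and buffer wells lacking enzyme for full effect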
Scp-1 MG ctr = counter-screen for Scp-1 inhibitors: colorimetric interference; shares compounds with Scp-1 inhibitor; 2,500 tested, under 10 active; Colorimetric interference counterscreen, malachite green absorbance 630 nm; apparent inhibition (interference), % at 20 µM;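 also: compounds added after enzyme reaction finished so only phosphate colour detection is probed; plate controls were DMSO wells with completed Scp-1 reaction for no effect and substrate wells lacking enzyme for full effect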
Scp-1 Tm shift = binds human Scp-1, shifting its melting temperature; shares compounds with Scp-1 inhibitor; Recombinant SCP1, Sypro Orange thermal shift Tm; thermal shift relative to vanadate control, % at 40 µM; 1,500 compounds, 25% hits;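 active = substances whose mean melting-temperature shift, as a percentage of the reference inhibitor's shift, reaches about 5.3%, limit read from the data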;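 also: 0% = Tm of DMSO wells and 100% = Tm with sodium orthovanadate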
* = called active by the depositor; · = not tested or not shown. Sampled rows, rich in hits. Any-hit rate of the full collection: about 2.1%.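 The calls were made as follows, unless noted: active = inhibition of at least 30% at 20 µM; inactive = the rest.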

SMILES | Scp-1 inhibitor | SUMO1-SIM PPI | LMPTP block | GRK2 inh | DNMT1 inh | STEP inh | Scp1 confirm | Scp-1 MG ctr | others
CCOC(=O)Cn1c2[n+](c3ccccc31)CC(O)CS2 (stereo not drawn) | 102* | 3 | -2 | 0 | 2 | -2 | 91* | -9 | Scp-1 Tm shift=-19
CCn1c(/C=C/c2cc[n+](C)cc2)nc2ccccc21 | 102* | -34 | 0 | 2 | -6 | -3 | 12 | -8
O=C1CC[C@@H](C(=O)N2CSC[C@@H]2C(=O)Nc2cccc(C(F)(F)F)c2)N1 | · | 2 | -2 | · | 4 | -2 | · | ·
CCN1/C(=C\C(C)=O)Sc2ccc(OC)cc21 | 96* | -5 | -2 | 0 | 4 | 2 | 10 | -5
CCC(c1nnc(SCc2nc3ccccc3s2)n1Cc1ccccc1)N(C)C (stereo not drawn) | -6 | -1 | 1 | 0 | -5 | 2 | · | ·
CCCN(CCC)Cc1cc(=O)oc2ccc3ccccc3c12 | · | -6 | 2 | · | 7 | 5 | · | ·
O=C(CCNC(=O)C1CCN(S(=O)(=O)c2ccccc2)CC1)Nc1cccc(C(F)(F)F)c1 | -3 | -4 | 1 | 0 | 7 | -6 | · | ·
c1ccc(-c2cc3nc(NCc4cccs4)nc(NCc4ccc5occc5c4)c3s2)cc1 | · | -3 | 5 | · | -7 | 25 | · | ·
Cc1ccc(OCC(=O)Nc2ccccc2-c2ccccc2)cc1 | -1 | -3 | 3 | 0 | 8 | 2 | · | ·
CC(=O)c1ccc(S(=O)(=O)N2Cc3ccccc3CC2C(=O)O)cc1 (stereo not drawn) | 82* | 17 | 0 | 0 | 37 | 8 | 64* | -16 | Scp-1 Tm shift=-1
O=C(OCc1cn([C@H]2CN(C(=O)c3cccs3)[C@@H](c3ccccc3)C[C@@H]2O)nn1)c1ccccc1 | · | 3 | 0 | · | -4 | 2 | · | ·
O=C(O)CCSc1nnc(SCC(=O)NC2CCS(=O)(=O)C2)s1 (stereo not drawn) | 101* | 3 | 0 | 3 | 4 | -3 | -11 | -19
COCC(C)N1CCC(Oc2ccc(C(=O)N3CCCC3)cc2)CC1 (stereo not drawn) | -5 | 2 | -1 | 0 | 2 | -3 | · | ·
CC(C)CC(OC(=O)c1nsc(Cl)c1Cl)C(=O)NCC1CCCO1 (stereo not drawn) | -3 | 3 | -1 | 2 | -2 | -1 | · | ·
CCCCC[C@@H]1C=C(C(=O)O)[C@H](c2ccc(Br)cc2)N1S(=O)(=O)c1ccc(C)cc1 | -14 | 9 | 1 | 3 | 8 | 2 | · | ·
Nc1ccc2cccc(O)c2c1 | 56* | 17 | 17 | · | 49 | 2 | 54* | -7 | Scp-1 Tm shift=13*
O=C(Nc1cccc(Cl)c1)c1cccc(N2C(=O)C3CC=CCC3C2=O)c1 (stereo not drawn) | 52* | 38 | 1 | 38 | 24 | 19 | 28 | -15
CC1CCCN(S(=O)(=O)c2ccc(CN3C(=O)c4cccnc4C3=O)cc2)C1 (stereo not drawn) | 16 | -16 | 0 | 6 | 2 | 2 | · | ·
Cc1ccc(C2=Nc3ccccc3SC(c3cccc([N+](=O)[O-])c3)C2)cc1 (stereo not drawn) | -4 | -3 | 4 | 0 | 0 | 2 | · | ·
CN1CCCC1CCNc1ccc2c(=O)c3ccccc3oc2c1 (stereo not drawn) | 4 | -2 | 3 | 0 | 17 | 6 | · | ·
CC1(C(=O)NS(=O)(=O)c2cccs2)CCN1C(=O)CC1CCCC1 (stereo not drawn) | · | 3 | -1 | · | 1 | -2 | · | ·
CCOc1cc(C(=O)OCC(=O)c2c[nH]c3ccccc23)ccc1OCC(=O)N1CCOCC1 | -9 | 4 | 0 | 0 | -8 | 1 | · | ·
